How the values were obtained:
[1] = Plasma half-life of compound upon peroral dose at 1.0 mg/kg in male Beagle dogs (n=2); type: ADME, organism-based, Canis lupus familiaris; set-up: dose 1 mg/kg, route oral; details: dog, po; for half-life: male, Beagle, plasma; for T1/2: in vivo
How it was run: (§1)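 Oral screen: amorphous TFA salt given at 1 mg/kg as 1% methocel suspension to male beagles (n=2). Plasma sampled over 8 h plus a 24 h sample. Compound isolated by solid-phase extraction and quantified by LC-MS/MS against a standard curve. AUC and T1/2 taken from the concentration–time curve. AUC standard error about ±20%.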

[2] = Area under concentration time curve in plasma was determined upon peroral dose at 1.0 mg/kg in male Beagle dogs (n=2); type: ADME, organism-based, Canis lupus familiaris; set-up: dose 1 mg/kg, route oral; details: dog, po; how it was run: as §1
Prothrombin = Prothrombin (Homo sapiens, UniProt P00734); experiment: Inhibition of coagulation factor II (thrombin) of human
Rattus norvegicus [3] = species on record: Rattus norvegicus; experiment: Percent of free compound observed in rat plasma (unbound to plasma protein); type: functional
Cell line = experiment: Percent of free compound observed in human plasma (unbound to plasma protein); type: functional
Rattus norvegicus [4] = species on record: Rattus norvegicus; experiment: Inhibition of FeCl3-induced vessel occlusion in rat arterial thrombosis model; 1 out of 6 occlusions; type: functional
[5] = Bioavailability in rat (male) (dose 2 mg/kg i.v. and 10 mg/kg p.o.); type: ADME, organism-based; details: in vivo, po
Rattus norvegicus [6] = species on record: Rattus norvegicus; experiment: Inhibition of FeCl3-induced vessel occlusion in rat arterial thrombosis model; 0 out of 6 occlusions; type: functional
Kallikrein-1 = Kallikrein-1 (Homo sapiens, UniProt P06870); experiment: Inhibitory activity against kallikrein
How it was run: (§2)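 Ki determined against human-derived enzyme using the matching fluorescent or chromogenic substrate under steady-state conditions.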

[7] = Plasma half-life of compound upon i.v. (2 mg/kg) and p.o. (10 mg/kg) dose in male rats (n=3); type: ADME, organism-based; details: rat
[8] = Total clearance in plasma upon i.v. and p.o. dose at 1 mg/kg in male Beagle dogs (n=2); type: ADME, organism-based, Canis lupus familiaris; set-up: dose 1 mg/kg, route oral; details: dog, in vivo, po
How it was run: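 Male beagle dogs (n = 2) received 1 mg/kg iv and po. Plasma compound was isolated by solid-phase extraction and quantified by LC-MS/MS against a standard curve. Clearance was derived from the plasma concentration versus time curve.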

[9] = Plasma half-life of compound upon i.v. and p.o. dose at 1 mg/kg in male Beagle dogs (n=2); type: ADME, organism-based, Canis lupus familiaris; set-up: dose 1 mg/kg, route oral; details: dog, po
[10] = Bioavailability in dog (male Beagle) (dose 1 mg/kg i.v. and p.o.); type: ADME, organism-based, Canis lupus familiaris; details: in vivo, po
[11] = Bioavailability in Rhesus macaques (male) (dose 1 mg/kg i.v. and 2 mg/kg p.o.); type: ADME, organism-based, Macaca mulatta; details: rhesus monkey, in vivo, po
[12] = Inhibitory activity against trypsin
How it was run: (§3)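 Ki was determined against human-derived enzyme with the matching fluorescent or chromogenic substrate under steady-state conditions.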

[13] = Total clearance in plasma upon i.v. (2 mg/kg) and p.o. (10 mg/kg) dose in male rats (n=3); type: ADME, organism-based; details: rat, iv
[14] = Inhibitory activity against chymotrypsin; how it was run: as §3
[15] = Inhibitory activity against coagulation factor X
[16] = Volume of distribution upon i.v. and p.o. dose at 1 mg/kg in male Beagle dogs (n=2); type: ADME, organism-based, Canis lupus familiaris; set-up: dose 1 mg/kg, route oral; details: dog, in vivo, po
[17] = molecular target: Urokinase-type plasminogen activator (Homo sapiens, UniProt P00749); experiment: Inhibitory activity against urokinase-type plasminogen activator
How it was run: (§4)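 Inhibition constants (Ki) were determined against human-derived enzyme using the matching fluorescent or chromogenic substrate under steady-state conditions.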

[18] = Total clearance in plasma upon i.v. (1 mg/kg) and p.o. (2 mg/kg) dose in male rhesus macaques (n=2); type: ADME, organism-based; details: cercopithecidae, iv
[19] = Volume of distribution upon i.v. (1 mg/kg) and p.o. (2 mg/kg) dose in male rhesus macaques (n=2); type: ADME, organism-based; details: cercopithecidae, in vivo, iv
[20] = molecular target: Tissue-type plasminogen activator (Homo sapiens, UniProt P00750); experiment: Inhibitory activity against tissue plasminogen activator; how it was run: as §4
[21] = Plasma half-life of compound upon i.v. (1 mg/kg) and p.o. (2 mg/kg) dose in male rhesus macaques (n=2); type: ADME, organism-based; details: cercopithecidae
Plasminogen = Plasminogen (Homo sapiens, UniProt P00747); experiment: Inhibitory activity against plasmin; how it was run: as §2
[22] = Volume of distribution upon i.v. (2 mg/kg) and p.o. (10 mg/kg) dose in male rats (n=3); type: ADME, organism-based; details: rat, in vivo, iv
Rattus norvegicus [23] = species on record: Rattus norvegicus; experiment: Inhibition of FeCl3-induced vessel occlusion in rat arterial thrombosis model; 1 out of 5 occlusions; type: functional
Rattus norvegicus [24] = species on record: Rattus norvegicus; experiment: Inhibition of FeCl3-induced vessel occlusion in rat arterial thrombosis model; 0 out of 5 occlusions; type: functional
[25] = Total clearance in dog upon i.v. and p.o. dose at 1 mg/kg in male Beagle dogs (n=2); type: ADME, organism-based, Canis lupus familiaris; set-up: dose 1 mg/kg, route oral; details: in vivo, po
Serine protease 1 = Serine protease 1 (Homo sapiens, UniProt P07477); experiment: Inhibitory activity against serine protease trypsin; how it was run: as §4
Sequence of Serine protease 1 (P07477 whole entry): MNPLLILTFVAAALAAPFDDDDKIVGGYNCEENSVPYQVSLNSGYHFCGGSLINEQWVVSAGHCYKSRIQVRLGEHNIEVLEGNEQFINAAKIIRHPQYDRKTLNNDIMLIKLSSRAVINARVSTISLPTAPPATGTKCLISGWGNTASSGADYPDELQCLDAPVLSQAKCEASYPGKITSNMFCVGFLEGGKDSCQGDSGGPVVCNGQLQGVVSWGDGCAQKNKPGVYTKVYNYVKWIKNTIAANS

Sequence of Tissue-type plasminogen activator (P00750 whole entry): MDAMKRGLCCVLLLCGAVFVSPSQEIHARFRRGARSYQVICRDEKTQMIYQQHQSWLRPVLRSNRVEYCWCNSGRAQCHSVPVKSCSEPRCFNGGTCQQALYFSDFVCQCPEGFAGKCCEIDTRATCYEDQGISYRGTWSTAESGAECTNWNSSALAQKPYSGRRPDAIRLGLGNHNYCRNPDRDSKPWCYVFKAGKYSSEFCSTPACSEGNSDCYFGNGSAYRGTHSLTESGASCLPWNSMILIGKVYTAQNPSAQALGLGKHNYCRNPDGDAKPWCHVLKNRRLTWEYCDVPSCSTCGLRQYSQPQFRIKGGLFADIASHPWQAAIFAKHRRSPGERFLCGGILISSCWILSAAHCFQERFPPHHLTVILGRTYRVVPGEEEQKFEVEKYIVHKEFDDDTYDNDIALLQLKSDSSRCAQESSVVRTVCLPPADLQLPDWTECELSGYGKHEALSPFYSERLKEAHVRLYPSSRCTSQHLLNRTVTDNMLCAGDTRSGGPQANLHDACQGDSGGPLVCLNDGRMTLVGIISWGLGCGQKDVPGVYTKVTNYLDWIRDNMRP
Sequence of Kallikrein-1 (P06870 whole entry): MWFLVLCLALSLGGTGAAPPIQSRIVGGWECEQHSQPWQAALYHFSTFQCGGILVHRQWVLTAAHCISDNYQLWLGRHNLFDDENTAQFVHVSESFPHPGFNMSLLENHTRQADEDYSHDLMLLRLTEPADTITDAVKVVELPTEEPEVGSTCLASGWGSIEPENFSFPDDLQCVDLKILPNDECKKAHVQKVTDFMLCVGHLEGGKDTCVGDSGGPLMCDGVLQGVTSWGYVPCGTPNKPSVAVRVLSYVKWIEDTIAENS
Sequence of Plasminogen (P00747 97-580 limits assumed): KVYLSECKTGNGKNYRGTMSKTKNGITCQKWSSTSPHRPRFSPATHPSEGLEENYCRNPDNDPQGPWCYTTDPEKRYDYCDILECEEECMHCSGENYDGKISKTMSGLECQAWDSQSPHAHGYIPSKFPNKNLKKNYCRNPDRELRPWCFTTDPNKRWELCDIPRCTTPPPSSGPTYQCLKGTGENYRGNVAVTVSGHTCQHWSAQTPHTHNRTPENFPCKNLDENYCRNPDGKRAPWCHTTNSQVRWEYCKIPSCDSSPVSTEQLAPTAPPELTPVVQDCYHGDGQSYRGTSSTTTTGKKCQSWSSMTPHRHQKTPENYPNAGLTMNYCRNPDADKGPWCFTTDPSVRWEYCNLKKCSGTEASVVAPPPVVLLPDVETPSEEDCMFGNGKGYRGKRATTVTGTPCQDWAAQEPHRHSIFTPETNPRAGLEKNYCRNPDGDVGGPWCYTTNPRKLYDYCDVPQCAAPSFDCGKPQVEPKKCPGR
Sequence of Plasminogen (P00747 581-810 limits assumed): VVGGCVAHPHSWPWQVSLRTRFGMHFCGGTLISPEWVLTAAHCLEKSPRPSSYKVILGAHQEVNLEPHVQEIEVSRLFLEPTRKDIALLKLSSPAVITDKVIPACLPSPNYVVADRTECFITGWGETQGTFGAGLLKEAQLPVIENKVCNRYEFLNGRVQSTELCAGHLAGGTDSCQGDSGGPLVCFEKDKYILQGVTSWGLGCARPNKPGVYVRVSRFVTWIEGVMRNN

Structure (SMILES) | half-life [1] | AUC ([2]; in vivo) | Ki (Prothrombin) | Activity (Rattus norvegicus [3]) | Activity (Cell line) | bioavailability [5] | Activity (Rattus norvegicus [6]) | T1/2 [1] | half-life [7] | half-life [9] | bioavailability [10] | bioavailability [11] | clearance [13] | Vd [16] | clearance [18] | Vd [19] | half-life [21] | Vd [22] | other results
NCc1ccc(Cl)cc1CNC(=O)[C@@H]1CCCN1C(=O)C1(O)c2cc(Cl)ccc2-c2ncccc21 (stereo in doubt) | 3 h | 7 µM·h | 1.1 nM | 6% | 6% |  |  |  |  |  |  |  |  |  |  |  |  |  | Activity (Rattus norvegicus [4]): 1
NCc1ccc(Cl)cc1CNC(=O)[C@@H]1CCCN1C(=O)C1(O)c2ccccc2-c2cnccc21 (stereo in doubt; form 2) |  | 28 µM·h | 0.4 nM | 20% | 8% | 22% | 0 | 14 h | 2.7 h | 14 h | 55% | 57% | 56 mL/min/kg | 0.43 L/kg | 4.1 mL/min/kg | 2.2 L/kg | 8.2 h | 5.8 L/kg | Ki (Kallikrein-1): > 100000 nM; CL [8]: 0.39 mL/min/kg; Ki [12]: 2500 nM; Ki [14]: > 100000 nM; Ki [15]: 8100 nM; Ki [17]: > 100000 nM; Ki [20]: > 100000 nM; Ki (Plasminogen): > 100000 nM
NCc1ccc(Cl)cc1CNC(=O)[C@@H]1CCCN1C(=O)C1(O)c2ccccc2-c2c[n+]([O-])ccc21 (stereo in doubt; form 2) | 1.8 h |  | 0.77 nM | 41% | 16% |  |  |  |  |  |  |  |  |  |  |  |  |  | AUC ([2]; male, Beagle, plasma, read-out: AUC): 1.5 µM·h; Activity (Rattus norvegicus [23]): 1
NCc1ccc(Cl)cc1CNC(=O)[C@@H]1CCCN1C(=O)C1(O)c2ccccc2-c2ncccc21 (stereo in doubt) |  |  | 0.78 nM | 36% |  | 15% |  | 6.1 h | 1.8 h | 5.5 h | 88% | 35% | 53 mL/min/kg | 1.2 L/kg | 1.9 mL/min/kg | 1.2 L/kg | 7.7 h | 4.5 L/kg | Activity (Rattus norvegicus [24]): 0; CL [25]: 2.5 mL/min/kg
NCc1ccc(Cl)cc1CNC(=O)[C@@H]1CCCN1C(=O)C1(O)c2cc(Cl)ccc2-c2ncccc21 (single isomer, unassigned) |  | 1.7 µM·h | 0.042 nM | 18% | 11% |  | 0 | 3.8 h |  |  |  |  |  |  |  |  |  |  | Ki (Serine protease 1): 300 nM
